In ChEMBL document CHEMBL3124914, “Cytotoxic clerodane diterpenes from Zuelania guidonia” (J Nat Prod, 2014):
pIC50: −log10 of the molar value.

Experiments:
[1] = Cytotoxicity against human MIAPaCa2 cells assessed as cell viability after 24 hrs by MTT assay; format: functional, cell-based; details: MIA PaCa-2, 24 h
Summary of the method: (§1)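 Cells kept at 37 °C, 5% CO2 in RPMI 1640 with 10% heat-inactivated FBS, […] streptomycin, and 100 U/mL penicillin. Seeding per well: 1.2 × 10^4 for MIA-PaCa-2, 4 × 10^4 for CCRF-CEM and CEM-ADR5000, and 2 × 10^5 for PBMCs from healthy donors. Compounds were given in DMSO (0.1% DMSO solvent control) at various concentrations for 24 h. Read-out was MTT, and IC50 was taken by nonlinear regression.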

[2] = system: CCRF-CEM; assay: Cytotoxicity against human CCRF-CEM cells assessed as cell viability after 24 hrs by MTT assay; format: functional, cell-based; summary of the method: as §1
[3] = system: PBMC; assay: Cytotoxicity against human PBMC assessed as cell viability after 24 hrs by MTT assay; format: cell-based; summary of the method: as §1
[4] = Cytotoxicity against human CEM/ADR5000 cells assessed as cell viability after 24 hrs by MTT assay; format: functional, cell-based; details: ADR5000, 24 h; summary of the method: as §1

C=CC(=C)CC[C@]1(C)[C@H](C)C[C@H](O)[C@@]23C(=C[C@@H](OC(=O)/C=C/c4ccccc4)C[C@@H]12)[C@@H](OC(C)=O)O[C@H]3OC(C)=O (relative stereo)
pIC50 [1]: 5.34
pIC50 [2]: 5.80
pIC50 [3]: < 5.00
pIC50 [4]: 5.34

C=CC(=C)CC[C@]1(C)[C@H](C)C[C@H](OC(=O)CC(O)CCCCCCCCC)[C@@]23C(=C[C@H](O)C[C@@H]12)[C@@H](OC(C)=O)O[C@H]3OC(C)=O (relative stereo)
pIC50 [1]: 5.13
pIC50 [2]: 5.60
pIC50 [3]: < 5.00
pIC50 [4]: 5.24

C=CC(=C)[C@H](O)C[C@]1(C)[C@H](C)C[C@H](OC(=O)CC(O)CCCCCCCCC)[C@@]23C(=C[C@H](O)C[C@@H]12)[C@@H](OC(C)=O)O[C@H]3OC(C)=O (relative stereo)
pIC50 [1]: < 5.00
pIC50 [2]: 5.26
pIC50 [3]: < 5.00
pIC50 [4]: < 5.00

CC(=O)O[C@H]1O[C@@H](OC(C)=O)[C@]23C1=C[C@H](O)C[C@H]2[C@](C)(CCC1=CCOOC1)[C@H](C)C[C@@H]3OC(=O)/C=C/c1ccccc1 (relative stereo)
pIC50 [1]: 5.16
pIC50 [2]: 5.72
pIC50 [3]: < 5.00
pIC50 [4]: 5.12

C=CC(=C)[C@@H](O)C[C@]1(C)[C@H](C)C[C@H](OC2OC[C@@H](O)[C@H](O)[C@H]2O)[C@@]23C(=C[C@H](OC(=O)CCCCCCCCC)C[C@@H]12)[C@@H](OC(C)=O)O[C@H]3OC(C)=O (relative stereo)
pIC50 [1]: < 5.00
pIC50 [2]: 5.04
pIC50 [3]: < 5.00
pIC50 [4]: < 5.00

CCCCCCCCCC(=O)O[C@H]1C=C2[C@@H](OC(C)=O)O[C@@H](OC(C)=O)[C@]23[C@@H](OC2OC[C@@H](O)[C@H](O)[C@H]2O)C[C@@H](C)[C@@](C)(C[C@H](O)C2=CCOOC2)[C@@H]3C1 (relative stereo)
pIC50 [1]: < 5.00
pIC50 [2]: 5.10
pIC50 [3]: < 5.00
pIC50 [4]: < 5.00

CCCCCCCCCC(=O)O[C@H]1C=C2[C@@H](OC(C)=O)O[C@@H](OC(C)=O)[C@]23[C@@H](OC2OC[C@@H](O)[C@H](O)[C@H]2O)C[C@@H](C)[C@@](C)(C[C@@H](O)C2=CCOOC2)[C@@H]3C1 (relative stereo)
pIC50 [1]: < 5.00
pIC50 [2]: 5.08
pIC50 [3]: < 5.00
pIC50 [4]: < 5.00

C=CC(=C)CC[C@]1(C)[C@H](C)CC[C@@]23C(=CC(=O)C[C@@H]12)[C@@H](OC(C)=O)O[C@H]3OC(C)=O (relative stereo)
pIC50 [1]: < 5.00
pIC50 [2]: 5.02
pIC50 [3]: < 5.00
pIC50 [4]: < 5.00

C=CC(=C)CC[C@]1(C)[C@H](C)C[C@H](OC(=O)/C=C/c2ccccc2)[C@@]23C(=C[C@H](O)C[C@@H]12)[C@@H](OC(C)=O)O[C@H]3OC(C)=O (relative stereo)
pIC50 [1]: < 5.00
pIC50 [2]: 5.28
pIC50 [3]: < 5.00
pIC50 [4]: 5.07

CC[C@@]1(O)C(=O)OCc2c1cc1n(c2=O)Cc2cc3ccccc3nc2-1 [CAMPTOTHECIN]
pIC50 [1]: < 5.00
pIC50 [2]: 7.10
pIC50 [3]: < 5.00
pIC50 [4]: 6.52

COc1cccc2c1C(=O)c1c(O)c3c(c(O)c1C2=O)C[C@@](O)(C(=O)CO)C[C@@H]3O[C@H]1C[C@H](N)[C@H](O)[C@H](C)O1 [DOXORUBICIN]
pIC50 [1]: 5.32
pIC50 [2]: 6.30
pIC50 [3]: < 5.00
pIC50 [4]: < 5.00
